Our source for the Activity values is ChEMBL document CHEMBL1137852, “Novel fluoro- and hydroxyl-containing jasmonate derivatives as highly efficient elicitors in suspension cultures of Taxus chinensis” (2004).

The structures appear in SMILES notation.

Type in all cases: functional
Test [1] can be described thus: Eliciting activity on Tc (taxuyunnanine C) content in cell cultures of Taxus chinensis. The procedure, abridged: (§1)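 T. chinensis suspension cells grown in 50 mL medium in 250-mL flasks. Elicitor added on day 7 after inoculation in ethanol (1 µL per mL medium); controls received an equal volume of ethanol. Tc measured by reverse-phase HPLC and expressed as mg per g dry cells; maximum content within 21 days reported. Triplicate cultures, mean ± S.D.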

The nature of test [2]: Eliciting activity on Tc (taxuyunnanine C) production in cell cultures of Taxus chinensis. The gist of the method:
(§2)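 T. chinensis suspension cells grown in 50 mL medium in 250-mL flasks. Elicitor added on day 7 post-inoculation in ethanol (1 µL per mL medium); controls received an equal volume of ethanol. Tc quantified by reverse-phase HPLC; maximum volumetric production (mg/L) within 21 days reported. Triplicate cultures, mean ± S.D.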

Test [3] is described as follows: Effect on Tc (taxuyunnanine C) production in cell cultures of Taxus chinensis. The gist of the method: as §2
Test [4] in a line: Effect on Tc (taxuyunnanine C) content in cell cultures of Taxus chinensis. The procedure, abridged: as §1
Test [5] can be described thus: Effect on Tc (taxuyunnanine C) content in cell cultures of Taxus chinensis at a concentration of 10 uM. The procedure, abridged: as §1
Test [6] is described as follows: Effect on Tc (taxuyunnanine C) production in cell cultures of Taxus chinensis at a concentration of 100 uM. The procedure, abridged: as §2
Test [7] can be described thus: Effect on Tc (taxuyunnanine C) content in cell cultures of Taxus chinensis at a concentration of 0 uM. The gist of the method:
as §1

Test [8] is described as follows: Effect on Tc (taxuyunnanine C) content in cell cultures of Taxus chinensis at a concentration of 500 uM. The procedure, abridged:
as §1

A short description of test [9]: Effect on Tc (taxuyunnanine C) content in cell cultures of Taxus chinensis at a concentration of 1 uM. The procedure, abridged:
as §1

A short description of test [10]: Effect on Tc (taxuyunnanine C) production in cell cultures of Taxus chinensis at a concentration of 0 uM. The procedure, abridged:
as §2

A short description of test [11]: Effect on Tc (taxuyunnanine C) content in cell cultures of Taxus chinensis at a concentration of 100 uM. The procedure, abridged: as §1
The nature of test [12]: Effect on Tc (taxuyunnanine C) production in cell cultures of Taxus chinensis at a concentration of 500 uM. The gist of the method: as §2
Test [13] can be described thus: Effect on Tc (taxuyunnanine C) production in cell cultures of Taxus chinensis at a concentration of 1 uM. The gist of the method: as §2
A short description of test [14]: Effect on Tc (taxuyunnanine C) production in cell cultures of Taxus chinensis at a concentration of 10 uM. The procedure, abridged:
as §2

`CC/C=C/CC1C(=O)CCC1CC(=O)OCCO` (centres undefined): the Activity in test [1] worked out at 38.1 mg/g DW; in test [2] it was 464 mg/L.

For `CC/C=C/CC1C(=O)CCC1CC(=O)OC` (centres undefined), the values for the Activity in test [1] and in test [2] were 29.2 mg/g DW and 386 mg/L, respectively.

As to `CC/C=C/CC1C(=O)CCC1CC(=O)OCCC` (centres undefined), the Activity in test [1] was found to be 27.9 mg/g DW; in test [2], 357 mg/L.

For the compound `CC/C=C/CC1C(=O)CCC1CC(=O)OCCOCCO` (centres undefined), the figures for the Activity in [1] and in test [2] were 31.4 mg/g DW and 417 mg/L, respectively.

For `CC/C=C/CC1C(=O)CCC1CC(=O)OCC(O)CO` (centres undefined), the Activity was 550 mg/L in test [3]; 47.2 mg/g DW in test [4]; 27 mg/g DW in test [5]; 544 mg/L in test [6]; 9.4 mg/g DW in [7]; 49.8 mg/g DW in [8]. For the same compound, the Activity in test [9] was 11.6 mg/g DW; in [10], 128 mg/L; in test [11], 43.2 mg/g DW; in [12] it was 522 mg/L; in [13], 160 mg/L; in test [14] it was 358 mg/L.

As to `CC/C=C/CC1C(=O)CCC1CC(=O)OCC(F)(F)F` (centres undefined), the results for the Activity in test [1] and in [2] were 34.94 mg/g DW and 440.3 mg/L, respectively.

In the case of `CC/C=C/CC1C(=O)CCC1CC(=O)OCC(F)(F)C(F)(F)F` (centres undefined), the Activity in test [1] came out at 38.22 mg/g DW; in test [2], 480.5 mg/L.
